Experimental data from ChEMBL document CHEMBL4765308, “N-alkylpiperidine carbamates as potential anti-Alzheimer's agents” (Eur J Med Chem, 2020).
Active and inactive are the calls of the source. The rule behind the calls is not given here.

Key:
[1] = molecular target: T1, Amine oxidase [flavin-containing] B (Homo sapiens, UniProt P27338); assay: (§1) Inhibition of human recombinant microsomal MAO-B expressed in baculovirus-infected BTI-TN-5B1-4 cells assessed as inhibition of H2O2 production using p-tyramine as substrate preincubated for 15 mins followed by substrate addition by Amplex Red reagent based fluorescence analysis
T1 sequence (P27338 whole entry): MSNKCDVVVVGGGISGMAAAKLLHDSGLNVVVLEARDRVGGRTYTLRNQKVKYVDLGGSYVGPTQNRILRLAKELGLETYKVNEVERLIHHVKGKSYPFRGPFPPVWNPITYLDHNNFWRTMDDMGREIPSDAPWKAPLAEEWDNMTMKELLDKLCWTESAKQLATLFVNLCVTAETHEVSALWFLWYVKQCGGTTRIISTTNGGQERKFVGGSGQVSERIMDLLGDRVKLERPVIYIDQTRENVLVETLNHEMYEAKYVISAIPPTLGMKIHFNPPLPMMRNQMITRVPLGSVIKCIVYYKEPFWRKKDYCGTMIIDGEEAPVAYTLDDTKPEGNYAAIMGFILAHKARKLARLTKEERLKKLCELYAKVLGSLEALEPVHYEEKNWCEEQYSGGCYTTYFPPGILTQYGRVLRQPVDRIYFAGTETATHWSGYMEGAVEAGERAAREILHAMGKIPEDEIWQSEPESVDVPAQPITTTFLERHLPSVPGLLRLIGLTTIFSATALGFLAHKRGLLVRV
Summary of the method: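 Recombinant human MAO-A or MAO-B (insect-cell microsomes) preincubated with compound 15 min at 37 °C in 50 mM sodium phosphate, pH 7.4, 0.05% Triton X-114. Reaction started with 1 mM p-tyramine, 250 µM Amplex Red and 2 U/mL HRP (final concentrations). Resorufin fluorescence (ex 530/em 590 nm) followed for 20 min at 37 °C, duplicates. Blank-corrected residual activity; IC50 from a four-parameter Hill fit.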

Acetylcholinesterase [2] = molecular target: T2, Acetylcholinesterase (Homo sapiens, UniProt P22303); assay: Inhibition of human AChE using acetylthiocholine iodide as substrate preincubated with enzyme for 30 mins followed by substrate addition by Ellman's method
Cholinesterase [3] = molecular target: T3, Cholinesterase (Homo sapiens, UniProt P06276); assay: Inhibition of human BuchE using butyrylthiocholine iodide as substrate preincubated for 30 mins followed by substrate addition by Ellman's method
Homo sapiens = species on record: Homo sapiens; assay: Inhibition of HFIP-pretreated human amyloid beta (1 to 42) self aggregation at 10 uM incubated for 36 to 48 hrs by thioflavin-T based fluorescence method relative to control; details: time 36-48 hrs
Summary of the method: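 HFIP-pretreated Aβ1-42 (1.5 µM) incubated with compound (10 µM) and thioflavin-T (10 µM final) at room temperature with continuous shaking for 36–48 h. Fluorescence (ex 440/em 490 nm) read every 3 min. Percent inhibition compared with Aβ + DMSO control, run in quadruplicate. Three independent experiments, mean ± SD, one-way ANOVA with Bonferroni test.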

SH-SY5Y [4] = assay: Cytotoxicity against human SH-SY5Y cells at 20 uM incubated for 48 hrs […]; type: cell-based
HepG2 = assay: Cytotoxicity against human HepG2 cells at 50 uM incubated for 48 hrs […]; type: cell-based; details: hepg2, 48 h
SH-SY5Y [5] = assay: Neuroprotective activity against human SH-SY5Y cells assessed as reduction in amyloid beta(1 to 42)-induced cell death at 20 uM measured after 48 hrs by Annexin-V APC/7-AAD staining based flow cytometric analysis; type: functional
Summary of the method: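 Aβ1-42 (5 µM) pre-aggregated 24 h at 37 °C in reduced-serum medium, with or without compound (20 µM). SH-SY5Y cells (2×10^4/well) treated the next day for 48 h, then washed in cold PBS and stained with 7-AAD (2 µg/mL, 10 min, room temperature). Percent 7-AAD-positive cells by flow cytometry, relative to control. At least two independent assays in duplicate; ANOVA with t-test.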

[6] = molecular target: T4, Amine oxidase [flavin-containing] A (Homo sapiens, UniProt P21397); assay: Inhibition of human recombinant microsomal MAO-A expressed in baculovirus-infected BTI-TN-5B1-4 cells assessed as inhibition of H2O2 production using p-tyramine as substrate preincubated for 15 mins followed by substrate addition by Amplex Red reagent based fluorescence analysis
T4 sequence (P21397 whole entry): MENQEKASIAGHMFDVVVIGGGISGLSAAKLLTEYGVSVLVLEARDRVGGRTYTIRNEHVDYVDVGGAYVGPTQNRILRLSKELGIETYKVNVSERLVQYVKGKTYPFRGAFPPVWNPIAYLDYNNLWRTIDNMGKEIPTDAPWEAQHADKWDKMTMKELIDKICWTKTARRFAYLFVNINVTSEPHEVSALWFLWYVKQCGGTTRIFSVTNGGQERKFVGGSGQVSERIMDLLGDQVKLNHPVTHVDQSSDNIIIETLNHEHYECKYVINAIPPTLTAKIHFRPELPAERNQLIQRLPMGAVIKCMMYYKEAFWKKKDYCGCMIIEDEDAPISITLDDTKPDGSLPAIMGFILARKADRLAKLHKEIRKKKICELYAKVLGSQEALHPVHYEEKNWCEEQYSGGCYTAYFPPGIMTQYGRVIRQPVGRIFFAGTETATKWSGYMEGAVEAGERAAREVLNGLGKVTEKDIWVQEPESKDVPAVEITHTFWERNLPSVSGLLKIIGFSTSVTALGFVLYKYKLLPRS

[7] = molecular target: T1, Amine oxidase [flavin-containing] B; assay: as §1, with “Time dependent inhibition” for “Inhibition of”, “preincubated with enzyme” for “preincubated”, “for 5 to” for “for”; details: time 5-15 min
SH-SY5Y [8] = assay: Reduction in amyloid beta (1 to 42) aggregates in human SH-SY5Y cells at 20 uM incubated for 48 hrs by DAPI stain based immunofluorescence staining analysis; type: functional, cell-based
Summary of the method: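 SH-SY5Y cells on coverslips treated for 48 h with preincubated Aβ1-42 (5 µM) in reduced-serum medium, with or without compound (20 µM). Fixed in 5% formalin, permeabilized with 0.5% Tween 20 and blocked with 3% BSA. Stained with rabbit anti-amyloid fibril LOC antibody (1:1000, 2 h) and Alexa 488 secondary (1.5 h). DAPI-mounted and imaged by confocal microscopy (63× oil).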

Acetylcholinesterase [9] = molecular target: T2, Acetylcholinesterase; assay: Reversible inhibition of human AChE using acetylthiocholine iodide as substrate preincubated with enzyme at 10XIC50 for 30 mins followed by substrate addition and measured for 5 mins by Ellman's method; details: time 35.0 min
Cholinesterase [10] = molecular target: T3, Cholinesterase; assay: Reversible inhibition of human BuChE using butyrylthiocholine iodide as substrate preincubated with enzyme at 10XIC50 for 30 mins followed by substrate addition and measured for 5 mins by Ellman's method; details: time 35.0 min
Acetylcholinesterase [11] = molecular target: T2, Acetylcholinesterase; assay: Non-time dependent inhibition of human AChE using acetylthiocholine iodide as substrate preincubated with enzyme for 15 to 60 mins followed by substrate addition by Ellman's method; details: time 15-60 min
Cholinesterase [12] = molecular target: T3, Cholinesterase; assay: Non-time dependent inhibition of human BuChE using butyrylthiocholine iodide as substrate preincubated with enzyme for 15 to 60 mins followed by substrate addition by Ellman's method; details: time 15-60 min

T3 sequence (P06276 whole entry): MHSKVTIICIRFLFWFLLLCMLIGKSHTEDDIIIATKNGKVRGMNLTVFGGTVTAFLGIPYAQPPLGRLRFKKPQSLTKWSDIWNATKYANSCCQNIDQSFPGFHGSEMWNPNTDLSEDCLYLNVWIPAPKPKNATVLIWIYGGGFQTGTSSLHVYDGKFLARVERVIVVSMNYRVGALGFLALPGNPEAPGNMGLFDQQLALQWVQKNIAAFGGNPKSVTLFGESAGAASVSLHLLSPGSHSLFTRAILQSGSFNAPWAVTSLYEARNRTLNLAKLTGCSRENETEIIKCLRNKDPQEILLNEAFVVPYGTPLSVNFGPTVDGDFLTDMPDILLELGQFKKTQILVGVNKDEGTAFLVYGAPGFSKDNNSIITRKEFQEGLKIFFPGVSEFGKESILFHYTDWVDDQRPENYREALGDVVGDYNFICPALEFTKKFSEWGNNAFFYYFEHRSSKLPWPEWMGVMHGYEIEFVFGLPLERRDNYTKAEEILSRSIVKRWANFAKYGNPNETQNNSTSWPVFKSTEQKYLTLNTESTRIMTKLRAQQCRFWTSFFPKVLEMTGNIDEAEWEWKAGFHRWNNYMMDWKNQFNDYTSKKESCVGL
T2 sequence (P22303 whole entry): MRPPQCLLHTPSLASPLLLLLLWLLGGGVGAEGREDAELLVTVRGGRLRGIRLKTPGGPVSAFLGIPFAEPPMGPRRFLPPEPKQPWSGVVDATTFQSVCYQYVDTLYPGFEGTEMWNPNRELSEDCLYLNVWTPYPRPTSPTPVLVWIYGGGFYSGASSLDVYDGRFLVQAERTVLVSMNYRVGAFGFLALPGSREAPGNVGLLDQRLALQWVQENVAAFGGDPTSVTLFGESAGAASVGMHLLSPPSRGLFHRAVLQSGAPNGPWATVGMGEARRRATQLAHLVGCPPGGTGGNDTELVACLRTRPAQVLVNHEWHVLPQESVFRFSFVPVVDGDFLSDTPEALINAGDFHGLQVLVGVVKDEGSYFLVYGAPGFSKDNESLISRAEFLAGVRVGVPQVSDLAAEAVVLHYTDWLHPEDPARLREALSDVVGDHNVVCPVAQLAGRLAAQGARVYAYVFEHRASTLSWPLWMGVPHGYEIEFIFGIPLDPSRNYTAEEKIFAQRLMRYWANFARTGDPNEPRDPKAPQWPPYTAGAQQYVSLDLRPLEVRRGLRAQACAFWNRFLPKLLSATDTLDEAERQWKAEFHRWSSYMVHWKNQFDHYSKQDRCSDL

Structure (SMILES)	IC50 [1] [µM]	IC50 (Acetylcholinesterase [2]) [µM]	IC50 (Cholinesterase [3]) [µM]	inhibition (Homo sapiens) [%]	Activity (SH-SY5Y [4])	Activity (HepG2)	Activity (SH-SY5Y [5])	IC50 [6] [µM]	inhibition (INH) [7]	inhibition (SH-SY5Y [8])	inhibition (Acetylcholinesterase [9])	inhibition (Cholinesterase [10])	inhibition (Acetylcholinesterase [11])	inhibition (Cholinesterase [12])
C#CCN1CCC(OC(=O)Nc2ccc(C(C)C)cc2)CC1	0.178	> 100	> 100	25.7	Non-Toxic	Non-Toxic	Active	> 100	Active	Active	–	–	–	–
O=C(Nc1ccccc1)OCC1CCN(Cc2ccccc2)CC1	26.1	7.31	0.555	< 20	Non-Toxic	Non-Toxic	Active	> 100	Not Active	inactive	Active	Active	Active	Active
O=C(Nc1ccccc1)OC1CCCN(C2Cc3ccccc3C2)C1 (stereo unspecified)	> 100	> 100	0.0645	< 20	Non-Toxic	Non-Toxic	–	> 100	–	–	Active	Active	Active	Active
CC(C)c1ccc(NC(=O)OCC2CCN(Cc3ccccc3)CC2)cc1	> 100	2.25	0.809	< 20	Non-Toxic	Non-Toxic	–	> 100	–	–	Active	Active	Active	Active
